Results reported in ChEMBL document CHEMBL2146437, “Burkholdines from Burkholderia ambifaria: antifungal agents and possible virulence factors” (J Nat Prod, 2012).
Converted amounts (≈) assume the structure as drawn.

Legend:
[1] = Toxicity in sheep erythrocytes assessed as concentration required to achieve 10% hemolysis after 1 hr by serial dilution method; format: cell-based, Ovis aries; settings: erythrocyte
Outline: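 Sheep erythrocytes as a 0.25% suspension in phosphate-buffered saline received compound in 2-fold serial dilutions and were held 1 h at 37 °C. Cells were then pelleted at 1000g for 5 min, and supernatant absorbance was read at 540 nm. The value is the concentration giving 10% hemolysis, reported as mean ± standard deviation of two independent measurements.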

Candida albicans = test: Antifungal activity against Candida albicans; format: functional
Aspergillus niger [2] = test: Antifungal activity against Aspergillus niger; format: functional
Saccharomyces cerevisiae = test: Antifungal activity against Saccharomyces cerevisiae; format: functional
[3] = Ratio of HC10 for sheep erythrocytes to MIC for Candida albicans; format: functional
Aspergillus niger [4] = test: Ratio of amphotericin-B MIC to compound MIC for Aspergillus niger; format: functional

Row | Structure (SMILES) | HC10 [1] | MIC (Candida albicans) | MIC (Aspergillus niger [2]) | MIC (Saccharomyces cerevisiae) | Ratio [3] | Ratio (Aspergillus niger [4])
1 | CCCCCCCCCCC[C@H](O[C@@H]1OC[C@@H](O)[C@H](O)[C@H]1O)[C@H](O)[C@H](O)C[C@@H]1CC(=O)N[C@H](CO)C(=O)N[C@H]([C@H](O)c2ccc(O)cc2)C(=O)N[C@H](CC(N)=O)C(=O)NCC(=O)N[C@@H](CC(N)=O)C(=O)N[C@@H](CO)C(=O)N[C@@H]([C@H](O)C(N)=O)C(=O)N1 | 10 µg/mL | 12.5 mg/L (≈ 10.2 µM) | 12.5 mg/L (≈ 10.2 µM) | 0.4 mg/L (≈ 0.325 µM) | 1 | –
2 | CCCCCCCCCCC[C@H](O)[C@H](O)[C@H](O)C[C@@H]1CC(=O)N[C@H](CO)C(=O)N[C@H]([C@H](O)c2ccc(O)cc2)C(=O)N[C@H](CC(N)=O)C(=O)NCC(=O)N[C@@H](CC(N)=O)C(=O)N[C@@H](CO)C(=O)N[C@@H]([C@H](O)C(N)=O)C(=O)N1 (relative stereo) | 4.5 µg/mL | 12.5 mg/L (≈ 11.4 µM) | 1.6 mg/L (≈ 1.46 µM) | 1.6 mg/L (≈ 1.46 µM) | 0.4 | –
3 | C[C@@H]1[C@H](O)[C@@H](C)/C=C/C=C/C=C/C=C/C=C/C=C/C=C/[C@H](O[C@@H]2O[C@H](C)[C@@H](O)[C@H](N)[C@@H]2O)C[C@@H]2O[C@](O)(C[C@@H](O)C[C@@H](O)[C@H](O)CC[C@@H](O)C[C@@H](O)CC(=O)O[C@H]1C)C[C@H](O)[C@H]2C(=O)O [AMPHOTERICIN B] | – | 2.5 mg/L (≈ 2.71 µM) | 2.5 mg/L (≈ 2.71 µM) | 2.5 mg/L (≈ 2.71 µM) | – | –
4 | CCCCCCCCCCC[C@H](O[C@H]1OC[C@@H](O)[C@H](O)[C@H]1O)[C@H](O)[C@H](O)C[C@@H]1CC(=O)N[C@H](CO)C(=O)N[C@H]([C@H](O)c2ccc(O)cc2)C(=O)N[C@H](CCN)C(=O)NCC(=O)N[C@@H](CC(N)=O)C(=O)N[C@@H](CO)C(=O)N[C@@H]([C@H](O)C(N)=O)C(=O)N1 [BURKHOLDINE 1215] | 5 µg/mL | 0.15 mg/L (≈ 0.123 µM) | 0.15 mg/L (≈ 0.123 µM) | 0.15 mg/L (≈ 0.123 µM) | 33 | –
5 | CCCCCCCCCCC[C@H](O[C@@H]1OC[C@@H](O)[C@H](O)[C@H]1O)[C@H](O)[C@H](O)C[C@@H]1CC(=O)N[C@H](CO)C(=O)N[C@H]([C@H](O)c2ccc(O)cc2)C(=O)N[C@H](CCN)C(=O)NCC(=O)N[C@@H](CC(N)=O)C(=O)N[C@@H](CO)C(=O)N[C@@H](CC(N)=O)C(=O)N1 [BURKHOLDINES 1119] | 15 µg/mL | 0.4 mg/L (≈ 0.333 µM) | 0.1 mg/L (≈ 0.0833 µM) | 0.1 mg/L (≈ 0.0833 µM) | 38 | 25
6 | CCCCCCCCCCC[C@H](O[C@@H]1OC[C@@H](O)[C@H](O)[C@H]1O)[C@H](O)[C@H](O)C[C@@H]1CC(=O)N[C@H](CO)C(=O)N[C@H]([C@H](O)c2ccc(O)cc2)C(=O)N[C@H](CC(N)=O)C(=O)NCC(=O)N[C@@H](CC(N)=O)C(=O)N[C@@H](CO)C(=O)N[C@@H](CC(N)=O)C(=O)N1 [BURKHOLDINES 1213] | 37 µg/mL | 31 mg/L (≈ 25.5 µM) | 2 mg/L (≈ 1.65 µM) | 2 mg/L (≈ 1.65 µM) | 1 | –
